Source: ChEMBL document CHEMBL3407360, “Proteasome inhibitors with pyrazole scaffolds from structure-based virtual screening” (J Med Chem, 2015)
Active and inactive are the calls of the source. The calls are words filed in the database; no cut-off is given here.

These compounds were tested on Mus musculus (assay: Toxicity in human LNCAP cells xenografted nude mouse assessed as body weight loss at 5 mg/kg, ip twice a week for 4 weeks). Details: in vivo, 672 h.
Format: organism-based
Design: dose 5 mg/kg, route intraperitoneal
How it was run: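 Male athymic BALB/c nude mice, six weeks old, implanted subcutaneously with LNCaP cells (2 x 10^6 cells/50 µL). At ~100 mm3 tumors, n=5/group received 5 mg/kg ip twice weekly for four weeks in 8% DMSO in HP-β-cyclodextrin and citrate. Tumor volume ((width)2 x length/2) and body weight were measured every 4 days. Tumors were excised and weighed at Day 30.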
For `CC(C)C[C@H](NC(=O)[C@H](CCc1ccccc1)NC(=O)CN1CCOCC1)C(=O)N[C@@H](Cc1ccccc1)C(=O)N[C@@H](CC(C)C)C(=O)[C@@]1(C)CO1` [CARFILZOMIB], the Activity was “Toxic”.

Organism: Homo sapiens
Assay: Inhibition of human 20S proteasome chymotrypsin-like activity preincubated at 10 uM for 30 mins before substrate addition measured over 90 mins by fluorescence assay
Details: not given
`Cc1ccc(OS(=O)(=O)c2cccc(C(F)(F)F)c2)c(-c2cc(-c3ccccc3)n(CC(=O)OCc3cccc(O)c3C)n2)c1` was tested, and the inhibition was “Active”. `CCOCCS(=O)(=O)Oc1ccc(C)cc1-c1cc(-c2ccccc2)n(CCN[C@@H]2CCNC2)n1` was tested, and the inhibition was “Active”. For `Cc1ccc(OS(=O)(=O)c2cccc(C(F)(F)F)c2)c(-c2cc(-c3ccccc3)n(CC(=O)NC[C@@H]3CCCO3)n2)c1`, the inhibition was “Active”. `Cc1ccc(OS(=O)(=O)c2cccc(C(F)(F)F)c2)c(-c2cc(-c3ccccc3)n(CC(=O)NCCN3CCOCC3)n2)c1` was tested, and the inhibition was “Active”. With `Cc1ccc(OS(=O)(=O)c2cccc(C(F)(F)F)c2)c(-c2cc(-c3ccccc3)n(CC(=O)OCc3cc(C)on3)n2)c1` the inhibition was “Active”. In the case of `Cc1ccc(OS(=O)(=O)c2cccc(C(F)(F)F)c2)c(-c2cc(-c3ccccc3)n(CC(=O)NC(C)(C)CO)n2)c1`, the inhibition is reported as “Active”. In the case of `Cc1ccc(OS(=O)(=O)c2ccc(C(F)(F)F)nc2)c(-c2cc(-c3ccccc3)n(CCN[C@@H]3CCNC3)n2)c1`, the inhibition is reported as “Active”. `CC(C)=CCOC(=O)Cn1nc(-c2cc(C)ccc2OS(=O)(=O)c2cccc(C(F)(F)F)c2)cc1-c1ccccc1` was tested, and the inhibition was “Active”. With `Cc1ccc(OS(=O)(=O)c2cccc(C(F)(F)F)c2)c(-c2cc(-c3ccccc3)n(CC(=O)OCc3ccccc3)n2)c1` the inhibition was “Active”. With `Cc1ccc(OS(=O)(=O)c2cccc(C(F)(F)F)c2)c(-c2cc(-c3ccccc3)n(CC(=O)NCCCN3CCCC3=O)n2)c1` the inhibition was “Active”. With `Cc1ccc(OS(=O)(=O)c2cccc(C(F)(F)F)c2)c(-c2cc(-c3ccccc3)n(CC(=O)N[C@H]3CCNC3)n2)c1` the inhibition was “Active”. For `Cc1ccc(OS(=O)(=O)c2ccc(F)c([N+](=O)[O-])c2)c(-c2cc(-c3ccccc3)n(CCN[C@@H]3CCNC3)n2)c1`, the inhibition was “Active”. With `Cc1ccc(OS(=O)(=O)c2cccc(C(F)(F)F)c2)c(-c2cc(-c3ccccc3)n(CC(=O)NCC(C)(C)C)n2)c1` the inhibition was “Active”. In the case of `Cc1ccc(OS(=O)(=O)c2cccc(C(F)(F)F)c2)c(-c2cc(-c3ccccc3)n(CC(=O)OCc3ccc(C)o3)n2)c1`, the inhibition is reported as “Active”. In the case of `CC(=O)N1CC[C@@H](NC(=O)Cn2nc(-c3cc(C)ccc3OS(=O)(=O)c3cccc(C(F)(F)F)c3)cc2-c2ccccc2)C1`, the inhibition is reported as “Active”. With `Cc1ccc(OS(=O)(=O)c2cc(F)c(Br)c(F)c2)c(-c2cc(-c3ccccc3)n(CCN[C@@H]3CCNC3)n2)c1` the inhibition was “Active”. `Cc1ccc(OS(=O)(=O)c2cccc(C(F)(F)F)c2)c(-c2cc(-c3ccccc3)n(CC(=O)N[C@@H]3CCN(C(=O)CN4CCOCC4)C3)n2)c1` was tested, and the inhibition was “Active”. In the case of `Cc1ccc(OS(=O)(=O)c2cccc(C(F)(F)F)c2)c(-c2cc(-c3ccccc3)n(CC(=O)N(C)CC[C@@H](Oc3ccccc3)c3ccccc3)n2)c1`, the inhibition is reported as “Active”. For `Cc1ccc(OS(=O)(=O)c2ccc3c(c2)OCCO3)c(-c2cc(-c3ccccc3)n(CCN[C@@H]3CCNC3)n2)c1`, the inhibition was “Active”. For `Cc1ccc(OS(=O)(=O)c2ccc(Br)cc2OC(F)(F)F)c(-c2cc(-c3ccccc3)n(CCN[C@@H]3CCNC3)n2)c1`, the inhibition was “Active”. `Cc1ccc(OCc2cccc(C(F)(F)F)c2)c(-c2cc(-c3ccccc3)n(CCN[C@@H]3CCNC3)n2)c1` was tested, and the inhibition was “Active”. `Cc1ccc(OS(=O)(=O)c2cccc(C(F)(F)F)c2)c(-c2cc(-c3ccccc3)n(CC(=O)N(C)C)n2)c1` was tested, and the inhibition was “Active”. For `Cc1ccc(OS(=O)(=O)c2cccc(C(F)(F)F)c2)c(-c2cc(-c3ccccc3)n(CC(=O)NCc3ccccc3)n2)c1`, the inhibition was “Active”. In the case of `Cc1ccc(OS(=O)(=O)c2cccc(C(F)(F)F)c2)c(-c2cc(-c3ccccc3)n(CC(=O)O)n2)c1`, the inhibition is reported as “Active”. `CC1=C(COC(=O)Cn2nc(-c3cc(C)ccc3OS(=O)(=O)c3cccc(C(F)(F)F)c3)cc2-c2ccccc2)Cc2ccccc21` was tested, and the inhibition was “Active”. In the case of `Cc1ccc(OC(=O)c2cccc(C(F)(F)F)c2)c(-c2cc(-c3ccccc3)n(CCN[C@@H]3CCNC3)n2)c1`, the inhibition is reported as “Active”. In the case of `Cc1ccc(OS(=O)(=O)c2cccc(C(F)(F)F)c2)c(-c2cc(-c3ccccc3)n(CC(=O)N[C@@H]3CCN(C)C3)n2)c1`, the inhibition is reported as “Active”. In the case of `Cc1ccc(OS(=O)(=O)c2cccc(Cl)c2)c(-c2cc(-c3ccccc3)n(CCN[C@@H]3CCNC3)n2)c1`, the inhibition is reported as “Active”. For `Cc1ccc(OS(=O)(=O)c2cccc(C(F)(F)F)c2)c(-c2cc(-c3ccccc3)n(CC(=O)N[C@@H]3CCN(C(=O)CCc4ccccc4)C3)n2)c1`, the inhibition was “Active”. For `Cc1ccc(OS(=O)(=O)c2cccc(C(F)(F)F)c2)c(-c2cc(-c3ccccc3)n(CC(=O)O[C@@H]3CCNC3)n2)c1`, the inhibition was “Active”. In the case of `Cc1ccc(OS(=O)(=O)c2cccc(C(F)(F)F)c2)c(-c2cc(-c3ccccc3)n(CC(=O)NCc3cnccn3)n2)c1`, the inhibition is reported as “Active”. `Cc1ccc(OS(=O)(=O)c2cccc(C(F)(F)F)c2)c(-c2cc(-c3ccccc3)n(CC(=O)OCc3scnc3C)n2)c1` was tested, and the inhibition was “Active”.

Organism: Homo sapiens
Assay: Induction of human 20S proteasome chymotrypsin-like activity preincubated at 10 uM for 30 mins before substrate addition measured over 90 mins by fluorescence assay
Details: not given
Work on `Cc1ccc(OS(=O)(=O)c2ccc(F)c([N+](=O)[O-])c2)c(-c2cc(-c3ccccc3)n(CCN[C@@H]3CCNC3)n2)c1` yielded an Activity of 200%. Compound `CC1=C(COC(=O)Cn2nc(-c3cc(C)ccc3OS(=O)(=O)c3cccc(C(F)(F)F)c3)cc2-c2ccccc2)Cc2ccccc21` has an Activity of 200%.

Each compound was assayed on BXPC-3 (assay: Cytotoxicity against human BxPC3 cells after 72 hrs). Details: not given.
Format: functional, cell-based
How it was run: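 Adherent lines, growing in log phase in DMEM or RPMI 1640 with 10% FBS, were plated at 7,000–10,000 cells/well. Compound was added 24 h later at the final concentration. Viability was measured after 72 h by CellTiter Glo luminescence or CellTiter 96 Aqueous One absorbance.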
For `Cc1ccc(OS(=O)(=O)c2cccc(C(F)(F)F)c2)c(-c2cc(C3CCCNC3)n(CCN[C@@H]3CCNC3)n2)c1` (stereo partly drawn), the Activity was “inactive”. In the case of `Cc1ccc(OS(=O)(=O)c2cccc(C(F)(F)F)c2)c(-c2cc(C3CCCN(C(=O)N[C@@H]4CCNC4)C3)n(CCN[C@@H]3CCNC3)n2)c1` (stereo partly drawn), the Activity is reported as “inactive”. For `Cc1ccc(OS(=O)(=O)c2cccc(C(F)(F)F)c2)c(-c2cc(C3CCCCC3)n(CCN[C@@H]3CCNC3)n2)c1`, the Activity was “inactive”.
